# ChEMBL document CHEMBL4613227, “Synthesis and evaluation of the HIF-1α inhibitory activity of 3(5)-substituted-4-(quinolin-4-yl)- and 4-(2-phenylpyridin-4-yl)pyrazoles as inhibitors of ALK5” (Bioorg Med Chem Lett, 2020)
# Activity calls are given as the source filed them. No cut-off for these calls is given here. Where a SMILES comes first, the peptide text is derived from it. The star is where a group is joined. Cbz = O=C(OCc1ccccc1)*
# Key:
# [1] = molecular target: T1, Mitogen-activated protein kinase 14 (Homo sapiens, UniProt Q16539); test: Inhibition of recombinant human p38alpha expressed in Escherichia coli assessed as residual activity at 10 uM (reference value: 100 +/- 0.1%)
# T1 sequence (Q16539 whole entry, the tested form may be a part): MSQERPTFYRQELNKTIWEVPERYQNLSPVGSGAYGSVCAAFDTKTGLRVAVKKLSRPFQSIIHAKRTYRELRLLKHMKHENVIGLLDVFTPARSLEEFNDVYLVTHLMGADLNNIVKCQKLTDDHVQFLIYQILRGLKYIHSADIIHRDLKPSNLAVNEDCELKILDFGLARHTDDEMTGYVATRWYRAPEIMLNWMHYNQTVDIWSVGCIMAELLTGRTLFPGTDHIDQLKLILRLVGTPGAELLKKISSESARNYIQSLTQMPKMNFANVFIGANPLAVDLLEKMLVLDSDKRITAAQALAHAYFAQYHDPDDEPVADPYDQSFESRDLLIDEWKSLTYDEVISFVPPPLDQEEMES
# Procedure, shortened: (§1)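 Single-point kinase screen at 10 μM, in duplicate; ALK5 as human GST-fusion from baculovirus/Sf9, p38α as untagged human protein from E. coli; residual activity relative to DMSO vehicle, mean ± SD of two independent experiments.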
# TGF-beta receptor type-1 = molecular target: T2, TGF-beta receptor type-1 (Homo sapiens, UniProt P36897); test: Inhibition of recombinant GST-tagged human ALK5 expressed in baculovirus infected Sf9 insect cells
# T2 sequence (P36897 whole entry): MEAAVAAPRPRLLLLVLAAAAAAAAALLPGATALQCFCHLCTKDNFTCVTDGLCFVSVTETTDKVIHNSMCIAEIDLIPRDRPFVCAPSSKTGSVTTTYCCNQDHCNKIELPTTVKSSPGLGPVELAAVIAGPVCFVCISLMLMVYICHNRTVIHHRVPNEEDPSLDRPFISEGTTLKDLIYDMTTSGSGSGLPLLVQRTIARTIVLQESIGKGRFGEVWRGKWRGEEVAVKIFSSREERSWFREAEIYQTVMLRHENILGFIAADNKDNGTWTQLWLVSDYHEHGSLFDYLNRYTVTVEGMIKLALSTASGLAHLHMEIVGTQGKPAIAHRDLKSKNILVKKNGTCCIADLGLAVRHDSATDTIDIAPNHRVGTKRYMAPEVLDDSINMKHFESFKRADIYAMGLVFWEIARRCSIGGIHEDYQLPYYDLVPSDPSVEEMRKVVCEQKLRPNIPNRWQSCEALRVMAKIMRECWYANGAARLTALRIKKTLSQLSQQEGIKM
# Procedure, shortened: (§2)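 IC50 determination against ALK5 (human GST-fusion, Sf9 baculovirus) and p38α (untagged human, E. coli); values averaged from three independent experiments run in triplicate.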
# [2] = molecular target: T3, TGF-beta receptor type-1 (Homo sapiens) (UniProt P36897); test: Inhibition of recombinant GST-tagged human ALK5 expressed in baculovirus infected Sf9 insect cells assessed as residual activity at 10 uM; procedure, shortened: as §1
# T3 sequence (whole entry): T2 sequence (P36897 whole entry)
# [3] = molecular target: T1, Mitogen-activated protein kinase 14; test: Inhibition of recombinant human p38alpha expressed in Escherichia coli; procedure, shortened: as §2
# HCT-116 [4] = test: […] of HIF1alpha expression in human HCT116 cells at 10 uM after 30 mins in presence of 1% O2 by Western blot analysis; assay type: functional, cell-based
# HCT-116 [5] = test: Induction of apoptosis in human HCT116 cells assessed as viable cells at 50 uM after 12 hrs by Annexin-V/PI-staining based flow cytometric analysis (reference value: 95.3%); assay type: functional; conditions: HCT-116, 12 h, read-out: Activity
# HCT-116 [6] = test: Inhibition of TNFalpha-induced HIF1alpha expression in human HCT116 cells at 50 uM by Western blot analysis; assay type: functional, cell-based
# Procedure, shortened: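 HCT116 exposed to TNF 10 ng/mL for 24 h with graded concentrations; total protein blotted for HIF-1α, Topo-I reprobe as loading control.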
# HCT-116 [7] = test: Induction of apoptosis in human HCT116 cells assessed as necrotic cells at 50 uM preincubated for 12 hrs followed by TNF stimulation and measured after 24 hrs by Annexin-V/PI-staining based flow cytometric analysis (reference value: 3.6%); assay type: functional
# HCT-116 [8] = test: Induction of apoptosis in human HCT116 cells assessed as viable cells at 50 uM preincubated for 12 hrs followed by TNF stimulation and measured after 24 hrs by Annexin-V/PI-staining based flow cytometric analysis (reference value: 92.4%); assay type: functional; conditions: read-out: Activity
# HCT-116 [9] = test: Induction of apoptosis in human HCT116 cells assessed as late apoptotic cells at 50 uM preincubated for 12 hrs followed by TNF stimulation and measured after 24 hrs by Annexin-V/PI-staining based flow cytometric analysis (reference value: 1.4%); assay type: functional
# HCT-116 [10] = test: Induction of apoptosis in human HCT116 cells assessed as necrotic cells at 50 uM after 12 hrs by Annexin-V/PI-staining based flow cytometric analysis (reference value: 3.5%); assay type: functional
# HCT-116 [11] = test: Induction of apoptosis in human HCT116 cells assessed as early apoptotic cells at 50 uM preincubated for 12 hrs followed by TNF stimulation and measured after 24 hrs by Annexin-V/PI-staining based flow cytometric analysis (reference value: 2.8%); assay type: functional
Compound,Activity [1],Activity [2],other results
Cc1cccc(-c2nn(CC(=S)Nc3cccc(C#N)c3)cc2-c2ccnc(-c3ccccc3)c2)n1,15%,12%,IC50 (TGF-beta receptor type-1): 2200 nM; IC50 [3]: 1150 nM
Cc1cccc(-c2nn(CC(=S)Nc3ccccc3F)cc2-c2ccnc(-c3ccccc3)c2)n1,4%,11%,IC50 (TGF-beta receptor type-1): 2050 nM; IC50 [3]: 487 nM
Cc1cccc(-c2nn(CC(=S)Nc3cccc(F)c3)cc2-c2ccnc(-c3ccccc3)c2)n1,9%,6%,IC50 (TGF-beta receptor type-1): 1560 nM; IC50 [3]: 761 nM
Cc1cccc(-c2nn(CC(=S)Nc3cccc(F)c3)cc2-c2ccnc3ccccc23)n1,3%,2%,IC50 (TGF-beta receptor type-1): 43 nM; IC50 [3]: 63 nM
CC(C)C[C@@H](C=O)NC(=O)[C@H](CC(C)C)NC(=O)[C@H](CC(C)C)NC(=O)OCc1ccccc1 (Cbz-Leu-Leu-Leu-aldehyde),,,Activity (HCT-116 [4]): Active
Cc1cccc(-c2nn(CC(=O)Nc3cccc(C#N)c3)cc2-c2ccnc(-c3ccccc3)c2)n1,24%,18%,
Cc1cccc(-c2nn(CC(=O)Nc3ccccc3F)cc2-c2ccnc(-c3ccccc3)c2)n1,20%,20%,
Cc1cccc(-c2nn3c(c2-c2ccnc4ccc(C(N)=O)cc24)CCC3)n1 [GALUNISERTIB],4%,,viability at 50 µM (HCT-116 [5]): 85.2%; inhibition (HCT-116 [6]): Active; Activity (HCT-116 [7]): 5.7%; viability at 50 µM (HCT-116 [8]): 87.7%; Activity (HCT-116 [9]): 2.8%; Activity (HCT-116 [10]): 8.5%; Activity (HCT-116 [11]): 3.7%
Cc1cccc(-c2nn(CC(=S)Nc3ccccc3F)cc2-c2ccnc3ccccc23)n1,4%,2%,IC50 (TGF-beta receptor type-1): 53 nM; IC50 [3]: 68 nM
Cc1cccc(-c2nn(CC(=O)Nc3cccc(C#N)c3)cc2-c2ccnc3ccccc23)n1,6%,1%,
Cc1cccc(-c2nn(CC(=S)Nc3ccccc3)cc2-c2ccnc(-c3ccccc3)c2)n1,10%,11%,IC50 (TGF-beta receptor type-1): 1690 nM; IC50 [3]: 536 nM
Cc1cccc(-c2nn(CC(=O)Nc3cccc(F)c3)cc2-c2ccnc(-c3ccccc3)c2)n1,14%,3%,
Cc1cccc(-c2nn(CC(=O)Nc3ccccc3)cc2-c2ccnc(-c3ccccc3)c2)n1,11%,12%,

# Further lines, with some results ahead:
Activity [1],Activity [2],Compound,other results
96%,102%,Cc1cccc(-c2c(-c3ccnc(-c4ccccc4)c3)cnn2CC(=O)Nc2ccccc2F)n1,
135%,105%,Cc1cccc(-c2c(-c3ccnc(-c4ccccc4)c3)cnn2CC(=O)Nc2cccc(C#N)c2)n1,
31%,39%,Cc1cccc(-c2c(-c3ccnc4ccccc34)cnn2CC(=O)Nc2cccc(F)c2)n1,
6%,0%,Cc1cccc(-c2nn(CC(=O)Nc3ccccc3F)cc2-c2ccnc3ccccc23)n1,
24%,71%,Cc1cccc(-c2c(-c3ccnc4ccccc34)cnn2CC(=O)Nc2ccccc2)n1,
66%,100%,Cc1cccc(-c2c(-c3ccnc(-c4ccccc4)c3)cnn2CC(=O)Nc2ccccc2)n1,
3%,3%,Cc1cccc(-c2nn(CC(=S)Nc3ccccc3)cc2-c2ccnc3ccccc23)n1,IC50 (TGF-beta receptor type-1): 57 nM; IC50 [3]: 74 nM
51%,17%,Cc1cccc(-c2c(-c3ccnc4ccccc34)cnn2CC(=O)Nc2cccc(C#N)c2)n1,
10%,2%,Cc1cccc(-c2nn(CC(=O)Nc3ccccc3)cc2-c2ccnc3ccccc23)n1,
4%,0%,Cc1cccc(-c2nn(CC(=O)Nc3cccc(F)c3)cc2-c2ccnc3ccccc23)n1,
81%,93%,Cc1cccc(-c2c(-c3ccnc(-c4ccccc4)c3)cnn2CC(=O)Nc2cccc(F)c2)n1,
50%,79%,Cc1cccc(-c2c(-c3ccnc4ccccc34)cnn2CC(=O)Nc2ccccc2F)n1,
